Laboratory results published in ChEMBL document CHEMBL1629431, “Synthesis and antitumor activity of some 2, 3-disubstituted quinazolin-4(3H)-ones and 4, 6- disubstituted- 1, 2, 3, 4-tetrahydroquinazolin-2H-ones” (2010).

Columns and labels:
Format in all cases: functional
T47D = assay: Growth inhibition of human T47D cells at 10 uM after 48 hrs by coulter counter method; settings: read-out: GI
In short: (§1)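 Single high-dose NCI 60-cell-line panel screen across nine tumor subpanels. Test solutions (0.2 mL) were added in duplicate to wells holding 1.8 mL of culture at 6 × 10⁴ cells/mL. Controls got PBS and DMSO at identical dilutions. Incubation was 48 h at 37 °C in humidified 5% CO₂. Cells were diluted 10-fold in saline, Coulter-counted and dilution-corrected. Results were expressed as percent growth inhibition versus control.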

BT-549 = assay: Growth inhibition of human BT549 cells at 10 uM after 48 hrs by coulter counter method; settings: BT-549, 48 h, read-out: GI; in short: as §1
MOLT-4 = assay: Growth inhibition of human MOLT4 cells at 10 uM after 48 hrs by coulter counter method; settings: MOLT-4, 48 h, read-out: GI; in short: as §1
IGROV-1 = assay: Growth inhibition of human IGROV1 cells at 10 uM after 48 hrs by coulter counter method; settings: IGROV-1, 48 h, read-out: GI; in short: as §1
MDA-MB-231 = assay: Growth inhibition of human MDA-MB-231 cells at 10 uM after 48 hrs by coulter counter method; settings: MDA-MB-231, 48 h, read-out: GI; in short: as §1
NCI-H23 = assay: Growth inhibition of human NCI-H23 cells at 10 uM after 48 hrs by coulter counter method; settings: NCI-H23, 48 h, read-out: GI; in short: as §1
SNB-75 = assay: Growth inhibition of human SNB75 cells at 10 uM after 48 hrs by coulter counter method; settings: SNB-75, 48 h, read-out: GI; in short: as §1
HT-29 = assay: Growth inhibition of human HT-29 cells at 10 uM after 48 hrs by coulter counter method; settings: HT-29, 48 h, read-out: GI; in short: as §1
HL-60(TB) = assay: Growth inhibition of human HL-60(TB) cells at 10 uM after 48 hrs by coulter counter method; settings: HL-60, 48 h, read-out: GI
In short: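 Part of the NCI 60-cell-line single-high-dose panel. Cells were seeded at 6 × 10⁴ cells/mL with test solution in duplicate wells, alongside PBS/DMSO controls at identical dilutions. Plates were held 48 h at 37 °C in a humidified 5% CO₂ incubator. Cells were then diluted 10-fold in saline and counted by Coulter counter, with counts corrected for dilution. Results are percent growth of treated cells, reported as GI %.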

U-251 = assay: Growth inhibition of human U251 cells at 10 uM after 48 hrs by coulter counter method; settings: U-251, 48 h, read-out: GI; in short: as §1
SN12C = assay: Growth inhibition of human SN12C cells at 10 uM after 48 hrs by coulter counter method; settings: read-out: GI; in short: as §1
OVCAR-8 = assay: Growth inhibition of human OVCAR8 cells at 10 uM after 48 hrs by coulter counter method; settings: OVCAR-8, 48 h, read-out: GI; in short: as §1
[1] = Growth inhibition of human Hs 578T cells at 10 uM after 48 hrs by coulter counter method; settings: read-out: GI; in short: as §1
CAKI-1 = assay: Growth inhibition of human Caki1 cells at 10 uM after 48 hrs by coulter counter method; settings: CAKI-1, 48 h, read-out: GI; in short: as §1
MDA-MB-468 = assay: Growth inhibition of human MDA-MB-468 cells at 10 uM after 48 hrs by coulter counter method; settings: MDA-MB-468, 48 h, read-out: GI; in short: as §1
A549 = assay: Growth inhibition of human A549 cells at 10 uM after 48 hrs by coulter counter method; settings: A549, 48 h, read-out: GI; in short: as §1
UACC-62 = assay: Growth inhibition of human UACC62 cells at 10 uM after 48 hrs by coulter counter method; settings: UACC-62, 48 h, read-out: GI; in short: as §1
K562 = assay: Growth inhibition of human K562 cells at 10 uM after 48 hrs by coulter counter method; settings: K562, 48 h, read-out: GI; in short: as §1
SF-268 = assay: Growth inhibition of human SF268 cells at 10 uM after 48 hrs by coulter counter method; settings: SF-268, 48 h, read-out: GI; in short: as §1
MCF7 = assay: Growth inhibition of human MCF7 cells at 10 uM after 48 hrs by coulter counter method; settings: MCF7, 48 h, read-out: GI; in short: as §1
OVCAR-4 = assay: Growth inhibition of human OVCAR4 cells at 10 uM after 48 hrs by coulter counter method; settings: OVCAR-4, 48 h, read-out: GI; in short: as §1
786-0 = assay: Growth inhibition of human 786-0 cells at 10 uM after 48 hrs by coulter counter method; settings: 786-0, 48 h, read-out: GI; in short: as §1
NCI-H226 = assay: Growth inhibition of human NCI-H226 cells at 10 uM after 48 hrs by coulter counter method; settings: NCI-H226, 48 h, read-out: GI; in short: as §1
NCI-H522 = assay: Growth inhibition of human NCI-H522 cells at 10 uM after 48 hrs by coulter counter method; settings: NCI-H522, 48 h, read-out: GI; in short: as §1
HCT-116 = assay: Growth inhibition of human HCT116 cells at 10 uM after 48 hrs by coulter counter method; settings: HCT-116, 48 h, read-out: GI; in short: as §1
KM12 = assay: Growth inhibition of human KM12 cells at 10 uM after 48 hrs by coulter counter method; settings: KM12, 48 h, read-out: GI; in short: as §1
SK-OV-3 = assay: Growth inhibition of human SKOV3 cells at 10 uM after 48 hrs by coulter counter method; settings: SK-OV-3, 48 h, read-out: GI; in short: as §1
SF-539 = assay: Growth inhibition of human SF539 cells at 10 uM after 48 hrs by coulter counter method; settings: SF-539, 48 h, read-out: GI; in short: as §1
SK-MEL-2 = assay: Growth inhibition of human SK-MEL-2 cells at 10 uM after 48 hrs by coulter counter method; settings: SK-MEL-2, 48 h, read-out: GI; in short: as §1
COLO 205 = assay: Growth inhibition of human COLO205 cells at 10 uM after 48 hrs by coulter counter method; settings: COLO 205, 48 h, read-out: GI; in short: as §1
HOP-92 = assay: Growth inhibition of human HOP92 cells at 10 uM after 48 hrs by coulter counter method; settings: HOP-92, 48 h, read-out: GI; in short: as §1
UO-31 = assay: Growth inhibition of human UO31 cells at 10 uM after 48 hrs by coulter counter method; settings: UO-31, 48 h, read-out: GI; in short: as §1
PC-3 = assay: Growth inhibition of human PC3 cells at 10 uM after 48 hrs by coulter counter method; settings: PC-3, 48 h, read-out: GI; in short: as §1
M14 = assay: Growth inhibition of human M14 cells at 10 uM after 48 hrs by coulter counter method; settings: M14, 48 h, read-out: GI; in short: as §1
SK-MEL-28 = assay: Growth inhibition of human SK-MEL-28 cells at 10 uM after 48 hrs by coulter counter method; settings: SK-MEL-28, 48 h, read-out: GI; in short: as §1
CCRF-CEM = assay: Growth inhibition of human CCRF-CEM cells at 10 uM after 48 hrs by coulter counter method; settings: read-out: GI; in short: as §1

SMILES	inhibition of growth at 10 µM (T47D) [%]	inhibition of growth at 10 µM (BT-549) [%]	inhibition of growth at 10 µM (IGROV-1) [%]	inhibition of growth at 10 µM (MDA-MB-231) [%]	inhibition of growth at 10 µM (NCI-H23) [%]	inhibition of growth at 10 µM (SNB-75) [%]	inhibition of growth at 10 µM (HT-29) [%]	inhibition of growth at 10 µM (HL-60(TB)) [%]	inhibition of growth at 10 µM (U-251) [%]	inhibition of growth at 10 µM (SN12C) [%]	inhibition of growth at 10 µM (OVCAR-8) [%]	inhibition of growth at 10 µM [1] [%]	inhibition of growth at 10 µM (CAKI-1) [%]	inhibition of growth at 10 µM (MDA-MB-468) [%]	inhibition of growth at 10 µM (A549) [%]	inhibition of growth at 10 µM (UACC-62) [%]	inhibition of growth at 10 µM (K562) [%]	inhibition of growth at 10 µM (SF-268) [%]	inhibition of growth at 10 µM (MCF7) [%]	inhibition of growth at 10 µM (OVCAR-4) [%]	further results
O=c1c2ccccc2nc(-n2ccnc2)n1-c1ccc(Cl)cc1	39	30	30	30	30	30	30	30	30	30	30	30	30	30	30	30	37.1	30	30	30	inhibition of growth at 10 µM (MOLT-4): 47.7%; inhibition of growth at 10 µM (786-0): 30%; inhibition of growth at 10 µM (NCI-H226): 30%; inhibition of growth at 10 µM (NCI-H522): 30%; inhibition of growth at 10 µM (HCT-116): 30%; inhibition of growth at 10 µM (KM12): 30%; inhibition of growth at 10 µM (SK-OV-3): 30%; inhibition of growth at 10 µM (SF-539): 30%; inhibition of growth at 10 µM (SK-MEL-2): 30%; inhibition of growth at 10 µM (COLO 205): 30%; inhibition of growth at 10 µM (HOP-92): 30%; inhibition of growth at 10 µM (UO-31): 30%; inhibition of growth at 10 µM (PC-3): 40.3%; inhibition of growth at 10 µM (M14): 30%; inhibition of growth at 10 µM (SK-MEL-28): 30%
COc1ccc(-n2c(-n3ccnc3)nc3ccccc3c2=O)cc1	30	30	30	30	30	30	30	30	30	30	30	30	30	30	30	30	30.8	30	30	30	inhibition of growth at 10 µM (786-0): 30%; inhibition of growth at 10 µM (NCI-H226): 30%; inhibition of growth at 10 µM (NCI-H522): 30%; inhibition of growth at 10 µM (HCT-116): 30%; inhibition of growth at 10 µM (KM12): 30%; inhibition of growth at 10 µM (SK-OV-3): 30%; inhibition of growth at 10 µM (SF-539): 30%; inhibition of growth at 10 µM (SK-MEL-2): 30%; inhibition of growth at 10 µM (COLO 205): 30%; inhibition of growth at 10 µM (UO-31): 30%; inhibition of growth at 10 µM (PC-3): 30%; inhibition of growth at 10 µM (M14): 30%; inhibition of growth at 10 µM (SK-MEL-28): 30%; inhibition of growth at 10 µM (CCRF-CEM): 30%
